Data as given in ChEMBL document CHEMBL2417412, “Design, synthesis, and structure-activity relationships of dihydrofuran-2-one and dihydropyrrol-2-one derivatives as novel benzoxazin-3-one-based mineralocorticoid receptor antagonists” (Bioorg Med Chem, 2013).
pIC50: −log10 of the molar value.

Columns and labels:
Glucocorticoid receptor = molecular target: T1, Glucocorticoid receptor (Homo sapiens, UniProt P04150); test: Displacement of [3H]-Dexamethasone human GR expressed in 293 cells after 16 hrs by scintillation counting; format: cell-based, HEK293
T1 sequence (P04150 whole entry): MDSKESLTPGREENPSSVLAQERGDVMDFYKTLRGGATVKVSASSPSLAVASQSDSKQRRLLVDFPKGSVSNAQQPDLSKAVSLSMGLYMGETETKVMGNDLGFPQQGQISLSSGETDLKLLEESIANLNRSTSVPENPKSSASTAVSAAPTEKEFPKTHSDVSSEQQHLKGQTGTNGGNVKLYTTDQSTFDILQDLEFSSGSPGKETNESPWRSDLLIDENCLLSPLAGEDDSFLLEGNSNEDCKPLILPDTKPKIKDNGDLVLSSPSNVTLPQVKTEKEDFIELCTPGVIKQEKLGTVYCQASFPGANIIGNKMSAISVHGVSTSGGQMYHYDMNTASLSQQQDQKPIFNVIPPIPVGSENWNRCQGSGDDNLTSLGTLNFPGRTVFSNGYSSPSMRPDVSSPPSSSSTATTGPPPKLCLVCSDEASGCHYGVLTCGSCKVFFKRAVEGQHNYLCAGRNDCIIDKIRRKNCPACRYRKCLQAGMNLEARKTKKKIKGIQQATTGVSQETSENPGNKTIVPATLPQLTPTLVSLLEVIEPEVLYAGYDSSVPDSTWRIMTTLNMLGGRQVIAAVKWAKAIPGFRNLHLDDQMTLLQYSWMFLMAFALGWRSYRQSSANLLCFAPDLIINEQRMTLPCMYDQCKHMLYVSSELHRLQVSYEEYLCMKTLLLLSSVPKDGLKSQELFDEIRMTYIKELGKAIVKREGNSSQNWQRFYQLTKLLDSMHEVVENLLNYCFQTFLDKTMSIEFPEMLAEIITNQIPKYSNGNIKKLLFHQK
Method in brief: (§1)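 These followed the MR cytosolic binding protocol (transfected 293 cells, TEGM buffer pH 7.2, 16 h at 4 °C, charcoal separation, scintillation counting of supernatant). The ligand was [3H]-dexamethasone for GR and [3H]-testosterone for AR. Concentrations were run in duplicate; IC50 taken as the mean of duplicate experiments from concentration-response curves.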

Androgen receptor = molecular target: T2, Androgen receptor (Homo sapiens, UniProt P10275); test: Displacement of [3H]-Testosterone from human AR expressed in 293 cells after 16 hrs by scintillation counting; format: cell-based, HEK293; method in brief: as §1
T2 sequence (P10275 whole entry): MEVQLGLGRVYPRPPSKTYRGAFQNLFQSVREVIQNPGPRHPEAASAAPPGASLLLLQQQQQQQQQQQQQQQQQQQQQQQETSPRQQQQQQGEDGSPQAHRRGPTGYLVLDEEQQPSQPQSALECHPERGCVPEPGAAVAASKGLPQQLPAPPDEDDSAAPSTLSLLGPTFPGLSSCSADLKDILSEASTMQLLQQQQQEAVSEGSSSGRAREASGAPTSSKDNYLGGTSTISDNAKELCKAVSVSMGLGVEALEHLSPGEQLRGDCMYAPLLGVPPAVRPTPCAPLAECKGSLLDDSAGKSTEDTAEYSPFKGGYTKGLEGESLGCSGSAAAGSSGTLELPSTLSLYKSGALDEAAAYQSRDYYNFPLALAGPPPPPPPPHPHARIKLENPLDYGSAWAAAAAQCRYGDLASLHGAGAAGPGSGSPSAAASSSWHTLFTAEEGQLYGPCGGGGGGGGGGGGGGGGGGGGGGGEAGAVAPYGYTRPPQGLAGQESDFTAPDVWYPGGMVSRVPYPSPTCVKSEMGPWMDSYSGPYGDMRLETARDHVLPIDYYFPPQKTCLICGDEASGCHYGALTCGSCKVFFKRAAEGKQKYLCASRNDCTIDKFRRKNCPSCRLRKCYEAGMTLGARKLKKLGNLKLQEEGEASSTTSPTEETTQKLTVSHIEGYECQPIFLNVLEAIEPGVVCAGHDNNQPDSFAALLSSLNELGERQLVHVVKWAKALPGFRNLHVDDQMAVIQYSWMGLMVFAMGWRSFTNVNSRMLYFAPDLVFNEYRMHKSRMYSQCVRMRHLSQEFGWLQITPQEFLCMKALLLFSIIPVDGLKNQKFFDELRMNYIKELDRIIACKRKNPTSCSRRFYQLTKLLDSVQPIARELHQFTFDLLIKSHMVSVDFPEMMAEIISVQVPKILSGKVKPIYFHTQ

Progesterone receptor = molecular target: T3, Progesterone receptor (Homo sapiens, UniProt P06401); test: Displacement of [3H]-Progesterone from human PR expressed in 293 cells after 16 hrs by scintillation counting; format: cell-based, HEK293
T3 sequence (P06401 whole entry): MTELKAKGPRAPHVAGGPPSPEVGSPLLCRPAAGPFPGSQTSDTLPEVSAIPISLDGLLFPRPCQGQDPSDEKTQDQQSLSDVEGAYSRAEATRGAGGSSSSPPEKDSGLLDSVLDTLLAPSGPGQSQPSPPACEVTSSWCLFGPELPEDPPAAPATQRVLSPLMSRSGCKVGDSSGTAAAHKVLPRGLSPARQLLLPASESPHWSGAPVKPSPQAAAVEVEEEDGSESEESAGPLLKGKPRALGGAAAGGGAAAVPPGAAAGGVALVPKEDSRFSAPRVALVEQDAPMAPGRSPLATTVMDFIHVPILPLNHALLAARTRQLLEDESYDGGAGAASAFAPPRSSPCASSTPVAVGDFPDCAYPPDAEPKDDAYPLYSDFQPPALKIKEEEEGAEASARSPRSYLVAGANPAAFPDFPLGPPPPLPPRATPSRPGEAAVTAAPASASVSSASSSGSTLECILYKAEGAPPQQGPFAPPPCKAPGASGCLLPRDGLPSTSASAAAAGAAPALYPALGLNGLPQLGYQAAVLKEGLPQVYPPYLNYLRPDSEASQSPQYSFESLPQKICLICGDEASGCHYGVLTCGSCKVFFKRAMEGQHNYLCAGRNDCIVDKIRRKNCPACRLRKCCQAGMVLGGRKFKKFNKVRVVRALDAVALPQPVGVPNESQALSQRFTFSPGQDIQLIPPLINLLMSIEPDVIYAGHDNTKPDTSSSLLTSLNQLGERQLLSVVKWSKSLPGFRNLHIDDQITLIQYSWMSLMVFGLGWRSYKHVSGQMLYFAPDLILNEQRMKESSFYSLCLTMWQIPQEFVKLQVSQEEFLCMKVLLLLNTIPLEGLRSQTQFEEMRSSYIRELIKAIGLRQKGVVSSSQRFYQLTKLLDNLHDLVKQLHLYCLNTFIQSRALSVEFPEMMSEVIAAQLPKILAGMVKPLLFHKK
Method in brief: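 The PR assay ran like the MR cytosolic binding assay from transfected 293 cells, with 5 nM [3H]-progesterone as ligand. Incubation was 16 h at 4 °C in TEGM buffer pH 7.2, followed by dextran/gelatin-charcoal removal of free label and scintillation counting of the supernatant. Concentrations were run in duplicate; IC50 taken as the mean of duplicate experiments from concentration-response curves.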

HEK293 [1] = test: Selectivity ratio of IC50 for human AR expressed in 293 cells to IC50 for human MR expressed in 293 cells; format: cell-based
HEK293 [2] = test: Selectivity ratio of IC50 for human GR expressed in 293 cells to IC50 for human MR expressed in 293 cells; format: cell-based
[3] = molecular target: T4, Mineralocorticoid receptor (Homo sapiens, UniProt P08235); test: Displacement of [3H]-Aldosterone from human MR expressed in 293 cells after 16 hrs by scintillation counting; format: cell-based, HEK293
T4 sequence (P08235 whole entry): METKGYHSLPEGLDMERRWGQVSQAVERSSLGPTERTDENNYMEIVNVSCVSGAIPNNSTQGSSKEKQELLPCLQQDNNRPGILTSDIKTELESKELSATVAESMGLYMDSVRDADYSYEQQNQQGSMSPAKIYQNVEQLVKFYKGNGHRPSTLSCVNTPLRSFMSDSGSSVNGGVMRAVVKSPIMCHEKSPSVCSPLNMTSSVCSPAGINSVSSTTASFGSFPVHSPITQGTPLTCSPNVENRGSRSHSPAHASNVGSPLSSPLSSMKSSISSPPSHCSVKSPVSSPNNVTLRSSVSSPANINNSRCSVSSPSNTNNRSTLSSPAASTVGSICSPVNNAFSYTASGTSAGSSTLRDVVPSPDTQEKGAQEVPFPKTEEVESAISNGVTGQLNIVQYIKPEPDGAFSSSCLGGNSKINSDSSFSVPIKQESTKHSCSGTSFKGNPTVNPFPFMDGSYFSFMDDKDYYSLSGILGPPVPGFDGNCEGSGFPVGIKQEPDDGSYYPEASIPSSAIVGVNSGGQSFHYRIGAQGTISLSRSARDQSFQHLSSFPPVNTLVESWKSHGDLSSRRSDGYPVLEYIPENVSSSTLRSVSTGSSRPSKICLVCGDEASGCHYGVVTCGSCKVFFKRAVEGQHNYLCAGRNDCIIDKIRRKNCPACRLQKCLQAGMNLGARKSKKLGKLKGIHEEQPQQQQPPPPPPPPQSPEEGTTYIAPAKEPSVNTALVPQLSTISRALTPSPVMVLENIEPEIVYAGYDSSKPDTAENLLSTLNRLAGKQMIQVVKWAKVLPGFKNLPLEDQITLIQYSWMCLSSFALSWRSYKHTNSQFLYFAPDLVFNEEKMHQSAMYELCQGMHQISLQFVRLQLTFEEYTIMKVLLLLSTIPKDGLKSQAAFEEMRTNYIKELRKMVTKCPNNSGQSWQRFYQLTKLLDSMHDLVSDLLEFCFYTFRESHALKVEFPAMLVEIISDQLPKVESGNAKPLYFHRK
Method in brief: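 Cytosolic protein (0.75-1.5 mg/mL) from FreeStyle 293 cells transiently transfected with human MR was incubated for 16 h at 4 °C with 10 nM [3H]-aldosterone and serially diluted compound in TEGM buffer (Tris pH 7.2, EDTA, glycerol, DTT, molybdate, protease inhibitors). Free ligand was removed with dextran/gelatin-coated charcoal and the supernatant counted. Nonspecific binding used 100 µM cold aldosterone. Duplicates; IC50 from curve fit.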

HEK293 [4] = test: Selectivity ratio of IC50 for human PR expressed in 293 cells to IC50 for human MR expressed in 293 cells; format: cell-based
[5] = molecular target: T4, Mineralocorticoid receptor; test: Antagonist activity at MR (unknown origin) expressed in COS1 cells after 1 day by luciferase reporter gene assay; format: cell-based, COS-1
Method in brief: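 Human MR plasmid, MMTV-luciferase reporter and pRL-TK were lipofected into COS-1 cells, which were cultured for 1 day. Cells were then reseeded in low-glucose D-MEM with 0.1% BSA. Serial compound concentrations were added with 1 nM aldosterone (final) for 1 day at 37 °C in 5% CO2. Luciferase was read, and IC50 came from a sigmoidal fit.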

| SMILES | pIC50 (Glucocorticoid receptor) | pIC50 (Androgen receptor) | pIC50 (Progesterone receptor) | Ratio IC50 (HEK293 [1]) | Ratio IC50 (HEK293 [2]) | pIC50 [3] | Ratio IC50 (HEK293 [4]) | pIC50 [5] |
| --- | --- | --- | --- | --- | --- | --- | --- | --- |
| O=C1COc2ccc(C3=C(c4ccc(F)cc4F)C(=O)OC3)cc2N1 | < 5.00 | < 5.00 | 5.34 | – | – | – | – | – |
| Cc1cc(C2=C(c3ccc(F)cc3)C(=O)NC2C)cc2c1OCC(=O)N2 (configuration not stated) | 5.31 | < 5.00 | < 5.00 | > 200 | 100 | 7.37 | > 200 | 7.08 |
| CC1C(c2ccc3c(c2)NC(=O)CO3)=C(c2ccc(F)cc2)C(=O)N1C (configuration not stated) | 5.68 | < 5.00 | 7.21 | – | – | 6.77 | – | – |
| Cc1cc(F)ccc1C1=C(c2ccc3c(c2)NC(=O)CO3)COC1=O | < 5.00 | < 5.00 | 5.74 | – | – | 6.12 | – | – |
| CC1C(c2ccc3c(c2)NC(=O)CO3)=C(c2ccc(F)cc2)C(=O)N1C1CC1 (configuration not stated) | 5.66 | < 5.00 | 6.40 | – | – | 7.17 | – | – |
| CC1(C)OC(=O)C(c2ccc(F)cc2)=C1c1ccc2c(c1)NC(=O)CO2 | 5.33 | < 5.00 | 6.00 | – | – | 5.92 | – | – |
| CC1NC(=O)C(c2ccc(F)cc2)=C1c1cc(F)c2c(c1)NC(=O)CO2 (configuration not stated) | 5.30 | < 5.00 | 5.49 | – | – | 7.04 | – | – |
| CC1NC(=O)C(c2ccc(F)cc2)=C1c1cc(Cl)c2c(c1)NC(=O)CO2 (configuration not stated) | 5.96 | < 5.00 | 5.80 | – | – | 7.64 | – | – |
| CC1C(c2ccc3c(c2)NC(=O)CO3)=C(c2ccc(F)cc2)C(=O)N1CCO (configuration not stated) | < 5.00 | < 5.00 | < 5.00 | – | – | 5.80 | – | – |
| O=C1COc2ccc(C3=C(c4ccc(F)cc4)C(=O)OC3)cc2N1 | < 5.00 | < 5.00 | < 5.00 | – | – | 6.30 | – | – |
| CC1NC(=O)C(c2ccc(F)cc2)=C1c1ccc2c(c1)NC(=O)CO2 (configuration not stated) | 5.04 | < 5.00 | 5.25 | – | – | 7.03 | – | – |
| CCC1OC(=O)C(c2ccc(F)cc2)=C1c1ccc2c(c1)NC(=O)CO2 (configuration not stated) | 5.70 | < 5.00 | 5.66 | – | – | 5.92 | – | – |
| CC1OC(=O)C(c2ccc(F)cc2)=C1c1ccc2c(c1)NC(=O)CO2 (racemic) | 5.42 | < 5.00 | 6.13 | – | – | – | – | – |
| CCN1C(=O)C(c2ccc(F)cc2)=C(c2ccc3c(c2)NC(=O)CO3)C1C (configuration not stated) | 5.80 | < 5.00 | 6.11 | – | – | 7.48 | – | – |
| CC1(F)OC(=O)C(c2ccc(F)cc2)=C1c1ccc2c(c1)NC(=O)CO2 (configuration not stated) | < 5.00 | < 5.00 | 5.30 | – | – | 6.26 | – | – |
